Experiment [1] has as its system Triticum aestivum. Nature of the experiment: Growth inhibition of Triticum aestivum L. cv. Duro at 1 mM after 24 hrs by coleoptile assay. Type of experiment: functional, organism-based. The method, boiled down:
(§1)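 Etiolated wheat coleoptile sections (apical 2 mm discarded, next 4 mm used; cut under green safelight), tested at 10^-3 to 10^-6 M from DMSO stock (max 0.1% DMSO final) in phosphate–citrate buffer pH 5.6 with 2% sucrose. Five sections per tube, three tubes per dilution, duplicated. Tubes rotated at 0.25 rpm, 24 h, 22 °C, dark. Lengths from digitized images. Reported as % difference from parallel control; Welch's test.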

The subject of experiment [2] is Lactuca sativa. The experiment is described as follows: Phytotoxicity against Lactuca sativa L. assessed as inhibition of root growth at 0.5 mM to 50 uM relative to control. Type of experiment: functional, organism-based. A digest of the protocol: (§2)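 Seeds on filter paper in Petri dishes with 10^-2 M MES buffer, pH 6.0. Test concentrations 5×10^-4, 10^-4, 5×10^-5 and 10^-5 M, made by diluting DMSO solutions at 5 μL/mL buffer. Dishes sealed and kept at 25 °C in the dark: lettuce and tomato 5 days, onion 7 days. Plants frozen at -10 °C for 24 h before measurement. Root and shoot length recorded automatically and compared with buffer/DMSO control.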

Experiment [3] deals with Lactuca sativa. Nature of the experiment: Phytotoxicity against Lactuca sativa L. assessed as inhibition of shoot growth at 0.5 mM to 50 uM relative to control. Type of experiment: functional, organism-based. A digest of the protocol:
as §2

Experiment [4] concerns Solanum lycopersicum. The experiment is described as follows: Phytotoxicity against Lycopersicon esculentum Will assessed as inhibition of shoot development at 0.5 mM relative to control. The format is functional. A digest of the protocol:
as §2

The subject of experiment [5] is Allium cepa. Nature of the experiment: Phytotoxicity against Allium cepa assessed as inhibition of root growth at 0.5 mM relative to control. The format is functional. A digest of the protocol:
as §2

Experiment [6] has as its system Triticum aestivum. The experiment is described as follows: Growth stimulation of Triticum aestivum L. cv. Duro at <1 mM after 24 hrs by coleoptile assay. The format is functional, organism-based. A digest of the protocol:
as §1

Experiment [7] has as its system Triticum aestivum. Nature of the experiment: Growth inhibition of Triticum aestivum L. cv. Duro after 24 hrs by coleoptile assay. The format is functional, organism-based. A digest of the protocol: as §1
Experiment [8] deals with Triticum aestivum. Nature of the experiment: Growth inhibition of Triticum aestivum L. cv. Duro at 1 uM after 24 hrs by coleoptile assay. Type of experiment: functional. The method, boiled down: as §1
Experiment [9] concerns Solanum lycopersicum. Nature of the experiment: Phytotoxicity against Lycopersicon esculentum Will assessed as inhibition of root growth at 0.5 mM to 50 uM relative to control. The format is functional. The method, boiled down:
as §2

Experiment [10] has as its system Allium cepa. Nature of the experiment: Phytotoxicity against Allium cepa assessed as inhibition of shoot growth at 0.5 mM relative to control. Type of experiment: functional. The method, boiled down: as §2

SMILES strings stand for the structures. Calls of active or inactive are those of the source. The rule behind the calls is not given here.

Here are results for seven molecules from ChEMBL document CHEMBL1157946, “Sesquiterpene lactones as allelochemicals” (J Nat Prod, 2006).

With `C=C1C(=O)O[C@@H]2[C@H]3C(C)=CC[C@H]3[C@](C)(O)C[C@@H](OC(=O)/C(C)=C\C)[C@@H]12`, in the experiment with Triticum aestivum [1], the IC50 came to 150 µM and the inhibition at 1000 µM is 98%.

Regarding `C=C1C(=O)O[C@H]2/C=C(/CO)C(=O)/C=C/[C@@](C)(O)C[C@@H](OC(=O)/C(C)=C\C)[C@@H]12`, the result in the experiment on Lactuca sativa [2] and in the experiment with Lactuca sativa [3] was Active. In addition, the inhibition at 500 µM in the experiment on Solanum lycopersicum [4] was 20%; in the experiment on Allium cepa [5], 54%.

In the case of `C=C1C(=O)O[C@H]2[C@H]1[C@H](OC(=O)/C(C)=C\C)C[C@@]1(C)[C@H](O)C[C@H](O)C(=C)[C@@H]21`, the result with Triticum aestivum [6] was Active.

Consider `C=C1C(=O)O[C@@H]2[C@H]3C(CO)=CC[C@H]3C(=C)CC[C@@H]12` [ANNUOLIDE A], for which the inhibition at 1000 µM in the experiment on Triticum aestivum [1] stood at 90%. Further, the IC50 with Triticum aestivum [7] (Triticum aestivum, 24 h) is 370 µM. The inhibition at 1 µM in the experiment on Triticum aestivum [8] turned out to be 35%.

For `C=C1C(=O)O[C@@H]2[C@H]3C(C)=C[C@H](O)[C@H]3[C@](C)(O)C[C@@H](OC(=O)/C(C)=C\C)[C@@H]12` [ANNUOLIDE H], the “inhibition (INH)” value in the experiment on Triticum aestivum [7] came to 82%.

Regarding `C=C1C(=O)O[C@H]2[C@H]1[C@H](OC(=O)/C(C)=C\C)C[C@]1(C)C=CC(=O)C(=C)[C@H]2O1` [HELIVYPOLIDE F], the outcome in the experiment on Triticum aestivum [1], in the experiment with Lactuca sativa [2] and with Lactuca sativa [3] was Active. In the experiment on Solanum lycopersicum [9], the “inhibition (INH)” value worked out at 32%. In addition, the inhibition at 500 µM in the experiment with Solanum lycopersicum [4] was determined as 20%; in the experiment on Allium cepa [5] it was 54%; with Allium cepa [10], 20%.

In turn, `C=C1C(=O)O[C@@H]2/C=C(/CO)[C@@]3(O)CC[C@@](C)(C[C@@H](OC(=O)/C(C)=C\C)[C@@H]12)O3` [NIVEUSIN B] came in with an inhibition at 1000 µM with Triticum aestivum [1] of 92%. Moreover, the inhibition at 500 µM in the experiment on Solanum lycopersicum [4] turned out to be 20%.
